PubChem BioAssay AID463111 (Johns Hopkins Ion Channel Center, 2010)
Among all 310,000 compounds or so, about 2,800 (0.9%) were called active.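 Rule for the calls: active = B-score of the integrated calcium signal more than 4 SD below the library mean, with starting fluorescence not abnormally high; inactive = the rest.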 The full list was thinned out, with actives kept by preference.

Assay: enhancers of RGS4 function in calcium signaling – cell-based, HEK293 M3R inducible RGS4, calcium flux, primary screen (AID 463111);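 for B-score: negative B-score means reduced calcium response which marks RGS4 activation or potentiation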
Conditions: HEK293 M3R/inducible RGS4, carbachol calcium flux Fluo4, at 10 µM; hits give low values
Procedure, shortened: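 test system = M3R-expressing HEK293 line, RGS4 induced by doxycycline | probe or stimulus = carbachol at ECmax as muscarinic agonist stimulus | timing = dye loading 30 min 37 °C, buffer rest 30 min RT | signal = calcium dye Fluo4 fluorescence | evaluation = B score from integrated fluorescence ratio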
For CCCCCn1c(=O)c(C(=O)Nc2c(C)n(C)n(-c3ccccc3)c2=O)c(O)c2ccccc21, the B-score was -7.47 (active). In the case of O=C1CC(=O)N(Cc2ccccc2)C(=O)N1CCCCCCN1C(=O)CC(=O)N(Cc2ccccc2)C1=O, the B-score is reported as “inactive”. For CCC(C)n1c(O)c(/C=N/Nc2nc3c(c(=O)n(C)c(=O)n3C)n2C)c(=O)[nH]c1=S (stereo not given), the B-score was “inactive”. In the case of C=CC12CN(C)[C@@H]3C4CO[C@H](C[C@H]41)[C@]1(C(=O)Nc4ccccc41)[C@@H]32 (stereo not given in full), the B-score is reported as -8.82 (active). For CCCCn1c(=O)c(C(=O)Nc2ccccc2Cl)c(O)c2ccccc21, the B-score was “inactive”. In the case of CCOC(=O)C1(Cc2ccc(Cl)cc2)CCN(C(C)CCn2cccn2)CC1 (stereo not given), the B-score is reported as “inactive”. For COc1cc(-n2c(=S)[nH]c3ccc(C)cc3c2=O)c(Cl)cc1Cl, the B-score was “inactive”. With CCCCCn1c(=O)c(C(=O)NCc2ccccc2)c(O)c2ccccc21 the B-score was “inactive”. With Cc1cccc(OP(=O)(Oc2cccc(C)c2)OC(c2ccccc2)C(F)(F)F)c1 (stereo not given) the B-score was -7.67 (active). In the case of CCNc1nc2[nH]c(=O)c3c(c2s1)OC(N)=C(C#N)C3c1cccs1 (stereo not given), the B-score is reported as “inactive”. In the case of Cc1ccsc1C(=O)C1CCCN(Cc2ccc(O)cc2)C1 (stereo not given), the B-score is reported as “inactive”. For COc1cccc(CN2CCCC(C(=O)c3ccccc3SC)C2)c1O (stereo not given), the B-score was “inactive”. With O=C(O)CCn1cc(C=C2C(=O)NC(=S)NC2=O)c(-c2cccc(Br)c2)n1 the B-score was “inactive”. In the case of CCOc1ccc(C2SCC(=O)Nc3c2c(C)nn3C2CCOC(C)(C)C2)cc1 (stereo not given), the B-score is reported as “inactive”. For CCN(CC)P(=O)(Oc1cccc(C)c1)N(CC)CC, the B-score was “inactive”. In the case of COc1ccc(-c2nn(CCC#N)cc2C(=O)O)cc1, the B-score is reported as “inactive”. In the case of O=C(Nc1cccc(OC(=O)N2CCCCC2)c1)N1CCOCC1, the B-score is reported as “inactive”. With O=C(Cc1ccc(Cl)cc1)NCCN1CCN(C(=O)Cc2ccc(Cl)cc2)CC1 the B-score was “inactive”. In the case of CC(c1ccccc1)(c1ccccc1)c1ccncc1, the B-score is reported as “inactive”. In the case of CN1CCN(/N=C/c2c[nH]c3ccccc23)CC1, the B-score is reported as “inactive”. With CC(C)Oc1cccc(C(=O)C2CCCN(C3CCOCC3)C2)c1 (stereo not given) the B-score was -7.9 (active). In the case of COc1ccc(C(=O)C2CCCN(Cc3ccc(C)s3)C2)cc1OC (stereo not given), the B-score is reported as “inactive”. With Cc1ccc(CN2CCCC(C(=O)c3ccc4c(c3)OCO4)C2)cc1C (stereo not given) the B-score was -7.27 (active). In the case of Cc1cccc(-n2c(O)c(/C=N/N3CCOCC3)c(=O)[nH]c2=S)c1, the B-score is reported as “inactive”. For OC(Cn1c2ccccc2c2ccccc21)C[n+]1ccccc1 (stereo not given), the B-score was “inactive”.
